Reference: article PMC9789792 (Inorganic chemistry, 2022)
Read-outs that look alike come from different tables or passages of the source.

Assays:
SadX [1] = experiment: SadX activity assay: conversion of 1a in the presence of salts; assay type: biochemical; conditions: 10 μM SadX, 1 mM 1a, 50 mM salt, overnight, room temperature
SadX [2] = assay type: biochemical; conditions: for Km: KM for salt; for Km / kcat: hydroxylation of 1a (1 mM) to give 1b by 0.5 μM SadX, varying [salt]; for Kinetic behaviour of 1b formation as a function of salt concentration: saturating 1a (1 mM), SadX
Fe(II) center in SadX = experiment: UV-vis titration of anion binding; conditions: SadX-His/Fe(II)/αKG, 100 mM HEPES pH 7.5
How it was run: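 Anaerobic (N₂ glovebox, degassed buffer): SadX-His (0.51 mM, 0.5 μmol) plus FeSO₄ (0.375 μmol) in 100 mM HEPES pH 7.5, 23 °C, quartz cuvette. αKG (5 μmol) added, then anion salt (10–200 mM stocks). Spectra 350–800 nm, dilution-corrected. Difference spectra taken versus initial SadX-His/Fe(II) and zeroed at 800 nm. λmax absorbances fitted to single-site saturation binding for KD.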

SadX [3] = experiment: Steady state kinetic analysis of SadX with varying concentrations of 1a; assay type: biochemical

Molecule | Conversion of 1a (to 1b) (SadX [1]) | Km (SadX [2]) [µM] | kcat (SadX [2]) [s⁻¹] | Kinetic behaviour of 1b formation as a function of salt concentration (SadX [2]) | Kd (Fe(II) center in SadX; Blue-shifted Absorbance) [µM] | Kd (Fe(II) center in SadX; Red-shifted Absorbance) [µM] | Fold improved kcat/KM relative to that in the absence of salt (SadX [3]; SadX, hydroxylation of 1a) [fold] | Fold by which hydroxylation kcat/KM exceeds WT SadA (SadX [3]; SadX, hydroxylation of 1a) [fold] | kcat (SadX [3]; azidation of 1a by SadX to give 1eN3, varying [1a])
CC(=O)O [acetate] | low conversion |  |  |  |  |  |  |  | 
[Cl-].[Na+] [NaCl] |  | 4160 | 0.197 | exhibit saturation kinetics | 600 | 490 |  |  | 
N#C[O-].[Na+] [cyanate] | high conversion |  |  |  |  |  |  |  | 
[Cs+].[F-] [CsF] |  | 12000 | 0.357 |  | 460 | 450 | 16 |  | 
F[P-](F)(F)(F)(F)F.[NH4+] [NH4PF6] | trace conversion |  |  | does not follow Michaelis Menten kinetics |  |  |  |  | 
bromide | significantly lower conversion |  |  |  |  |  |  |  | 
O=C[O-].[Na+] [NaOC(O)H] |  | 450 | 0.122 |  | 530 | 470 |  |  | 
[N-]=[N+]=[N-].[Na+] [NaN3] |  | 14 | 0.953 | exhibit saturation kinetics | 2650 | 600 |  | 12 | 8.72 10^−3 s^−1
